Assay results as given in ChEMBL document CHEMBL1156239, “Synthesis, anticonvulsant and antimicrobial activities of some new 2-acetylnaphthalene derivatives” (Bioorg Med Chem, 2010).
Active and inactive are the calls of the source. The calls are words filed in the database; no cut-off is given here.

Tests used:
[1] = tested on: Mus musculus; test: Anticonvulsant activity in ip dosed CF1 mouse assessed as inhibition of ScM-induced seizures after 5 hrs; format: functional
[2] = tested on: Mus musculus; test: Neurotoxicity in CF1 mouse at 100 mg/kg, ip after 0.5 hrs by rotarod test; format: toxicity, organism-based; design: dose 100 mg/kg, route intraperitoneal; details: in vivo
How it was run: (§1)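 Male albino CF#1 mice (18–25.5 g) dosed ip with compound suspended in 0.5% methylcellulose, 0.5 h or 4 h before testing; neurotoxicity assessed by rotarod, scored as number toxic/number tested.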

[3] = tested on: Mus musculus; test: Anticonvulsant activity in CF1 mouse assessed as time to peak effect for inhibition of maximal electroshock-induced seizures at 23 mg/kg, ip after 1 hr; format: functional, organism-based; design: dose 23 mg/kg
[4] = tested on: Mus musculus; test: Anticonvulsant activity in CF1 mouse assessed as inhibition of maximal electroshock-induced seizures at 300 mg/kg, ip after 0.5 hrs; format: functional, organism-based; design: dose 300 mg/kg
How it was run: (§2)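 Male albino CF#1 mice (18–25.5 g), compound suspended in 0.5% methylcellulose, given ip 0.5 h or 4 h before test. Eyes treated with 0.5% tetracaine HCl in saline; corneal-type MES at 60 Hz, 50 mA for 0.2 s; protection scored as animals protected/tested.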

[5] = tested on: Rattus norvegicus; test: Anticonvulsant activity in Sprague-Dawley rat assessed as inhibition of maximal electroshock-induced seizures at 30 mg/kg, po after 2 hrs; format: functional, organism-based; design: dose 30 mg/kg
How it was run: (§3)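 Male albino Sprague-Dawley rats (105–130 g) given a single oral 30 mg/kg dose suspended in 0.5% methylcellulose; MES (60 Hz, 150 mA, 0.2 s, tetracaine-anesthetized eyes) at 0.25, 0.5, 1, 2 and 4 h; 4 rats per time point; scored protected/tested.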

[6] = tested on: Rattus norvegicus; test: Neurotoxicity in ip dosed Sprague-Dawley rat after 0.5 hrs by rotarod test; format: toxicity, organism-based; details: in vivo
[7] = tested on: Mus musculus; test: Neurotoxicity in CF1 mouse assessed as hyperactivity at 300 mg/kg, ip after 0.5 hrs by rotarod test; format: toxicity, organism-based; design: dose 300 mg/kg, route intraperitoneal; details: in vivo
[8] = Neurotoxicity in ip dosed CF1 mouse after 0.25 hrs by rotarod test; format: toxicity, organism-based; details: in vivo
How it was run: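 TD50 was determined at the time of peak effect in male albino animals. Compound was suspended in 0.5% methylcellulose and given ip. Neurotoxicity was read by rotarod in CF#1 mice and by positional sense, gait and stance in Sprague-Dawley rats. Groups of at least 8 received graded doses spanning 0–100% toxicity.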

[9] = tested on: Mus musculus; test: Neurotoxicity in CF1 mouse at 30 mg/kg, ip after 0.5 hrs by rotarod test; format: toxicity, organism-based; design: dose 30 mg/kg, route intraperitoneal; details: in vivo; how it was run: as §1
[10] = tested on: Rattus norvegicus; test: Anticonvulsant activity in Sprague-Dawley rat assessed as inhibition of maximal electroshock-induced seizures at 30 mg/kg, po after 0.25 hrs; format: functional, organism-based; design: dose 30 mg/kg; how it was run: as §3
[11] = Therapeutic index, ratio of TD50 for Sprague-Dawley rat to ED50 for Sprague-Dawley rat
How it was run: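 Ratio of TD50 to ED50, both from ip dosing at the time of peak effect, with groups of at least 8 per dose and Finney probit analysis. […] Toxicity was read by rotarod in mice and by positional sense, gait and stance in rats.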

[12] = tested on: Rattus norvegicus; test: Neurotoxicity in Sprague-Dawley rat at 30 mg/kg, ip after 0.25 hrs by rotarod test; format: toxicity, organism-based; design: dose 30 mg/kg, route intraperitoneal; details: in vivo
[13] = tested on: Rattus norvegicus; test: Neurotoxicity in Sprague-Dawley rat at 30 mg/kg, po after 1 hr by rotarod test; format: toxicity, organism-based; design: dose 30 mg/kg, route oral; details: in vivo
[14] = tested on: Mus musculus; test: Anticonvulsant activity in CF1 mouse assessed as inhibition of maximal electroshock-induced seizures at 30 mg/kg, ip after 4 hrs; format: functional, organism-based; design: dose 30 mg/kg; how it was run: as §2
[15] = tested on: Rattus norvegicus; test: Neurotoxicity in Sprague-Dawley rat at 30 mg/kg, po after 0.25 hrs by rotarod test; format: toxicity, organism-based; design: dose 30 mg/kg, route oral; details: in vivo
[16] = tested on: Rattus norvegicus; test: Neurotoxicity in Sprague-Dawley rat at 30 mg/kg, ip after 1 hr by rotarod test; format: toxicity, organism-based; design: dose 30 mg/kg, route intraperitoneal; details: in vivo

## CC(C)CC(=O)OC(Cn1ccnc1)c1ccc2ccccc2c1 (stereo unspecified)
[1]
  ED50: > 138 mg/kg
[2]
  Activity: Non-toxic
[3]
  Activity: inactive
[4]
  inhibition: Active
[5]
  inhibition: inactive
[6]
  ED50: 56.36 mg/kg
[7]
  Activity: Toxic
[8]
  TD50 at 0.25 h: 124 mg/kg
[9]
  Activity: Non-toxic
[10]
  inhibition: inactive
[11]
  selectivity ratio: 2.76
[12]
  Activity: Non-toxic
[13]
  Activity: Non-toxic
[14]
  inhibition: inactive
[15]
  Activity: Non-toxic
[16]
  Activity: Non-toxic
